Screening results from PubChem.
Hits are enriched below; roughly 2.1% of the tested compounds scored in any of these assays.
CFTR F508del cor – F508del CFTR correction, initial screen, CFBE line, single point | CFBE cells, YFP halide quenching; stimulated with forskolin plus potentiator P3; % fluorescence drop versus neutral controls | activity (quench increase), % at 7.58 µM | hit rate 0.36% among 350,000 | AID 720511, 2013;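 active = mean added fluorescence quench of at least 8% versus neutral control, with both replicates also reaching 8%; inconclusive = only one of the mean or replicate conditions met; inactive = mean below 8% and not both replicates reaching 8%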;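 note: cells transiently co-express mutant CFTR-F508del with the halide-sensitive YFP; corrector assay measuring rescue of mutant channel to the surface after 24 h compound exposure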
SMARCA2 act – SMARCA2 (BRM) function activators, primary screen, cell-based, luminescence, high throughput | MG213 cells, MMTV-luciferase reporter, dexamethasone, overnight | activation, % at 9.1 µM | hit rate 1% among 370,000 | AID 652017, 2013; in the data active = activation above about 7.8%
MC4R ag barr – MC4R agonists recruiting beta-arrestin, primary screen, cell-based, luminescence, agonist arm of biased-ligand search. U2OS MC4R beta-arrestin complementation; percent of melanotan II response, DMSO zero. Melanocortin receptor 4 (Homo sapiens), P32245. activation, % at 8.9 µM. hit rate 0.98% among 360,000;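 active = activation above a per-plate cutoff, the mean activation of sample wells on that plate plus 3 SD, cut at about 8% in these data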
Target sequence (P32245 whole entry, looked up): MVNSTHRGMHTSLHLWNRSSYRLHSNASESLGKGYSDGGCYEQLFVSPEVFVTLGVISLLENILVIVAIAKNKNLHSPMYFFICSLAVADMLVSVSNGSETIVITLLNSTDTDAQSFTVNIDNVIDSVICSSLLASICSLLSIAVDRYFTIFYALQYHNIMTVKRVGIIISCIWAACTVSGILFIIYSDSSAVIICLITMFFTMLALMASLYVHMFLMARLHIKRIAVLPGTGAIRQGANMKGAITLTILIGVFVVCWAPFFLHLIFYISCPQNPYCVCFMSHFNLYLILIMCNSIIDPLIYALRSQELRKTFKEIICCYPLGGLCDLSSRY
MC4R antag cAMP – MC4R antagonists of cAMP signaling, primary screen, cell-based, TR-FRET, antagonist arm of biased-ligand search | Melanocortin receptor 4 (Homo sapiens), P32245 | MC4R-expressing cells, MTII-stimulated cAMP, LANCE TR-FRET | inhibition, % at 6.5 µM | hit rate 0.48% among 360,000 | AID 540295, 2011;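 active = inhibition above its plate's cutoff, the mean of tested wells on that plate plus 3 SD, cut at about 29% in these data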
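System: U2OS cells stably expressing human melanocortin 4 receptor (MC4R). Reagent: Melanotan II challenge after compound preincubation. Doses: 6.5 µM. Times: 30-min compound, 1-h challenge, 1-h detection, room temperature. Measured by: TR-FRET with Eu-cAMP and labeled anti-cAMP, 671 nm. Replicates: singlicate.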
Each line names hits and unclear results; the compound was inactive in the other large screens; ! = repeats disagree.

Cn1c(SCC(=O)c2ccc3c(c2)NC(=O)CO3)nc2ccccc21	MC4R ag barr 14
COc1cccc(-c2cc3nc(-c4ccccc4)cc(=O)n3[nH]2)c1	CFTR F508del cor 11.6
O=C(c1ccccc1)N1N=C(c2cccs2)CC1c1ccccc1O (configuration not stated)	MC4R ag barr 8.4
C[C@H](CO)N1C[C@H](C)[C@H](CN(C)C(=O)Nc2ccc3c(c2)OCO3)OCCCC[C@H](C)Oc2ccc(NC(=O)CCCCCC(=O)Nc3ccccc3N)cc2C1=O	none (no result: SMARCA2 act, MC4R ag barr, MC4R antag cAMP)
O=c1[nH]c(CSc2ccccn2)nc2c1oc1ccccc12	SMARCA2 act 7.8 (no result: CFTR F508del cor)
Cc1noc(C)c1C(=O)NCc1ccccc1	none (no result: CFTR F508del cor)
Cc1ccc(S(=O)(=O)/N=C(/Nc2ccc(F)cc2F)c2ccc(F)cc2)cc1	none
C#CCOCCOCCOCCNc1nc(N2CCN(C(=O)[C@H]([C@@H](C)CC)n3cc(CCCCN)nn3)CC2)nc(N2CCN(C(=O)[C@H](CCCCN)n3cc(CCCC)nn3)CC2)n1	none
CCOc1ccc(C(=O)/C=C/c2ccc(SC)cc2)cc1	none
CN(C)c1nc(=NCc2cccs2)ss1	SMARCA2 act 13
CO[C@@H](CN(C)S(=O)(=O)c1ccc(C)cc1)[C@H](C)CN([C@@H](C)CO)S(=O)(=O)c1cccc(Cl)c1	CFTR F508del cor 11 (no result: SMARCA2 act, MC4R ag barr, MC4R antag cAMP)
O=C(COC(=O)Cc1cccc(C(F)(F)F)c1)NC(=O)NC1CCCC1	MC4R ag barr 8.3
C[C@@H]1CCCCO[C@H](CN(C)CC2CCCCC2)[C@@H](C)CN([C@H](C)CO)C(=O)c2cc(NS(=O)(=O)c3cccs3)ccc2O1	none (no result: SMARCA2 act, MC4R ag barr, MC4R antag cAMP)
Cc1ccc(/C=C/C(=O)N2CCc3ccccc32)o1	none (no result: CFTR F508del cor)
COc1cc(OC)cc(C(=O)c2c(C)c(C#N)c3ccccn23)c1	CFTR F508del cor 17
O=S(=O)(N[C@H]1CC[C@H](CCn2cc(-c3cccnc3)nn2)O[C@H]1CO)c1ccc(Cl)cc1	none (no result: SMARCA2 act, MC4R ag barr, MC4R antag cAMP)
COCC(=O)N1C[C@H]2[C@@H](c3ccccc31)[C@@H](CO)N2C(=O)C1CCCCC1	none (no result: SMARCA2 act, MC4R ag barr, MC4R antag cAMP)
COc1ccc2nc(N3C(=O)C(O)=C(C(=O)c4ccco4)C3c3ccc(C)o3)sc2c1 (configuration not stated)	none
CCOC(=O)c1sc(Nc2nc(C)cc(C)n2)nc1C	CFTR F508del cor 12.9
CCOC(=O)c1[nH]c2cc(OC)c(OC)cc2c1NC(=O)CN(C)C1CCCCC1	none (no result: CFTR F508del cor)
O=C(CN(C1CCCCC1)S(=O)(=O)c1ccc(F)cc1)NCC1CCCO1 (configuration not stated)	CFTR F508del cor 21
COc1ccccc1NS(=O)(=O)c1cc(N=N/C(C(=O)Nc2ccc(Cl)cc2)=C(/C)O)ccc1C	CFTR F508del cor 11.5
COc1ccc(S(=O)(=O)N(C)C[C@@H]2Oc3ccc(NC(=O)CCC(F)(F)F)cc3C(=O)N([C@H](C)CO)C[C@H]2C)cc1	none (no result: SMARCA2 act, MC4R ag barr, MC4R antag cAMP)
COc1ccc(NC(=O)N2CC(=O)N3[C@@H](CO)[C@@H](c4ccc(/C=C/c5ccccc5)cc4)[C@@H]3C2)cc1	none (no result: SMARCA2 act, MC4R ag barr, MC4R antag cAMP)
Cc1cccc(NC(=O)[C@H](Cc2ccccc2)NC(=O)OCc2ccccc2)c1	none (no result: CFTR F508del cor)
CCOc1cc(/C=N/NC(=O)N/N=C/c2ccc(O)c(OCC)c2)ccc1O	CFTR F508del cor 11 (no result: MC4R ag barr, MC4R antag cAMP)
C[C@@H]1CN([C@H](C)CO)C(=O)c2cccc(NC(=O)Nc3cccc4ccccc34)c2O[C@@H]1CN(C)S(C)(=O)=O	none (no result: SMARCA2 act, MC4R ag barr, MC4R antag cAMP)
O=C1c2ccccc2C(=O)c2c1ccc1c(=O)n(-c3ccccc3)[nH]c21	none (no result: CFTR F508del cor)
COc1ccc(NC(=O)CSc2nc3n[nH]c(C)c3c(=N)n2-c2ccc(Cl)c(C)c2)cc1OC	MC4R ag barr 24.9 (no result: CFTR F508del cor, SMARCA2 act)
C[C@H]1CN([C@@H](C)CO)S(=O)(=O)c2ccc(-c3cccc(F)c3)cc2O[C@H]1CN(C)S(=O)(=O)c1ccccc1	none (no result: SMARCA2 act, MC4R ag barr, MC4R antag cAMP)
COc1ccc(C(=O)OCC(=O)Nc2ccc(Cl)cn2)cc1	MC4R ag barr 8.8
COCOc1cccc(CN2CCC2(C)C(=O)Nc2ccc(C)c(O)c2)c1 (configuration not stated)	CFTR F508del cor 8.8
O=c1[nH]c2ccc(Cl)cc2c(-c2ccccc2)c1[N+](=O)[O-]	MC4R ag barr 9.3
COc1cccc2c1C(=O)c1c(O)c3c(c(O)c1C2=O)CC(O)(C(C)=O)CC3OC1CC(N(C)C)C(O)C(C)O1 (configuration not stated)	CFTR F508del cor 34
C[C@@H]1CN([C@H](C)CO)C(=O)c2cc(NC(=O)c3ccncc3)ccc2O[C@@H](C)CCCCO[C@H]1CN(C)C(=O)c1ccncc1	none (no result: SMARCA2 act, MC4R ag barr, MC4R antag cAMP)
CC(C)COC(=O)NC1c2ccccc2Oc2ccccc21	MC4R ag barr 10
O=C1N=c2ccccc2=C1c1sc(Nc2ccc(O)cc2)nc1O	SMARCA2 act 7.8
COCCSc1ccccc1C(=O)Nc1cc([N+](=O)[O-])ccc1OC	CFTR F508del cor 18
CC1CCCCN1S(=O)(=O)c1csc(C(N)=O)c1 (configuration not stated)	none
Oc1cc2c(cc1O)C(c1ccccc1)CNCC2 (configuration not stated)	CFTR F508del cor 9.5
COc1ccc2c3c(n(C)c2c1)[C@@H](CO)N(C(=O)Nc1cccc(F)c1)CC31CN(C)C1	none (no result: SMARCA2 act, MC4R ag barr, MC4R antag cAMP)
Cc1ccc(-c2nnc(-c3cccc4ccccc34)o2)cc1	none
Clc1ccc(Nc2nc3ccccc3n3nnnc23)cc1	none (no result: CFTR F508del cor)
CCn1c(SC(C)C(=O)NCC2CCCO2)nc2scc(-c3ccccc3)c2c1=O (configuration not stated)	none
Cn1c(-c2ccc(F)cc2)cc2onc(-c3c(F)cccc3Cl)c2c1=O	SMARCA2 act 10 (no result: MC4R ag barr, MC4R antag cAMP)
Brc1ccc(NCc2cccc3ccccc23)nc1	none (no result: CFTR F508del cor)
COc1ccc(/C=C(\C#N)C(=O)OCC(=O)Nc2ccc(-c3nc4ccc(C)cc4s3)cc2)cc1	SMARCA2 act 7.8
COCC(=O)Nc1ccc2c(c1)C(=O)N(C)[C@@H]1CC[C@H](CC(=O)Nc3cn(C)nc3C)O[C@H]1CO2	none (no result: SMARCA2 act, MC4R ag barr, MC4R antag cAMP)
OC(CNCC1CCCO1)Cn1c2ccc(Cl)cc2c2cc(Cl)ccc21 (configuration not stated)	MC4R ag barr 8.9 (no result: CFTR F508del cor)
COc1ccc(C2=NN(C(=O)c3ccccc3)C(c3ccc(OC)c(OC)c3)C2)cc1OC (configuration not stated)	none
CC(C)NC(=O)N1CC2(C1)[C@H](c1ccccc1)[C@@H](CO)N2C(=O)C1CC1	none (no result: SMARCA2 act, MC4R ag barr, MC4R antag cAMP)
CCOC(=O)CSc1c(-c2cccs2)[nH]c2ccccc12	MC4R ag barr 8.6 (no result: CFTR F508del cor)
C/C=C/c1cnc2c(c1)C(=O)N([C@@H](C)CO)C[C@H](C)[C@@H](CN(C)C(=O)Cc1ccccc1)O2	none (no result: SMARCA2 act, MC4R ag barr, MC4R antag cAMP)
Cc1cc(NC(=O)CN2C(=O)NC3(CCCCCC3)C2=O)ccc1Br	CFTR F508del cor 32
O=C(Cc1ccccn1)NCC[C@@H]1CC[C@H](NC(=O)Nc2ccc(C(F)(F)F)cc2)[C@H](CO)O1	CFTR F508del cor 12.0 (no result: SMARCA2 act, MC4R ag barr, MC4R antag cAMP)
